This is an account of results in PubChem BioAssay.

Structures are written as SMILES. A number with no mark means an inactive call. Calls of active or inactive are those of the source.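 How the source made its calls, unless noted: active means growth inhibition above a set limit, 3 SD over mean compound inhibition, in both replicates (cut at about 43% in these data); inconclusive means above the limit in only one replicate; inactive means at or below the limit in both replicates.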

A short description of one test: S. cerevisiae growth inhibition in restrictive medium, OD615, pilot screen, restrictive growth control, yeast lifespan reduction project (AID 706).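 Further: modified DeaD lifespan yeast strain shifted to restrictive glucose medium.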 As to conditions: OD615, 48 h, at 10 µM, stronger effect = higher value. The method, boiled down: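 Material: engineered S. cerevisiae DeaD strain / Medium: glucose-based CSMM-D restrictive medium / Compound: single dose of 10 µM compound final, 0.25% DMSO / Timing: 4 h pre-incubation, 48 h exposure at 30 °C / Technique: OD615 absorbance reading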
`C=CCOC(=O)C1=C(C)NC(=O)NC1/C=C/c1ccccc1` (stereo not given): the growth inhibition is -13.1%.

As for `Cc1nnc(NC(=O)CSc2nnc(Cc3cccn3C)n2-c2ccccc2)s1`, the growth inhibition was 46.5% (active).

On to `COc1ccc(-n2nnc3c(=O)n(CC(=O)OCc4ccccc4)cnc32)cc1`, for which the growth inhibition is 1.45%.

Take `Cc1ccc(C(C(=O)NC2CCCC2)N2CCCCC2)cc1` (stereo not given): the growth inhibition was -13.5%.

In the case of `COc1ccc(OC)c2sc(NC(=O)c3ccc(Br)s3)nc12`, the growth inhibition was -13%.

With `COc1ccc(NC(=O)N(Cc2cccnc2)Cc2ccccc2Cl)c(OC)c1`, the growth inhibition is -1.88%.

In the case of `O=C(O)c1cc(Cl)c(Cl)cc1C(=O)N1CCOCC1`, the growth inhibition was -13.7%.

Consider `Cc1nnc(NC(=O)CSc2nnc(CNC(=O)c3ccccc3)n2-c2ccccc2)s1`, for which the growth inhibition is -0.57%.

`c1cncc(-c2nc3ccccn3c2Nc2ccc3c(c2)OCCO3)c1`: the growth inhibition was 9.11%.

`O=c1[nH]cnc2c1sc(=S)n2-c1ccccc1`: the growth inhibition was 29.8%.

Turning to `O=C1c2ccccc2C(=O)C1c1ccncc1`, the growth inhibition is -1.51%.

As for `COc1ccccc1-n1c(CNC(=O)c2ccco2)nnc1SCC(=O)Nc1nccs1`, the growth inhibition was -2.6%.

As to `O=C(NCc1ccccc1)c1ccc(/C=N/O)nc1`, the growth inhibition was -5.67%.

Turning to `C=CCOC(=O)COc1ccc2c(C)c(C)c(=O)oc2c1`, the growth inhibition is -6.88%.

Take `CC1CCN(C(=O)c2cc(-c3ccccc3O)on2)CC1`: the growth inhibition was 9.11%.

In the case of `CCCCn1c(=O)cc(N2CCOCC2)[nH]c1=O`, the growth inhibition was -20.6%.

As for `COC(=O)c1ccccc1NS(=O)(=O)c1cn(C)c(=O)n(C)c1=O`, the growth inhibition is -6.46%.

On to `CCOC(=O)c1c(C)n(C)c2ccc(OCC(N)=O)cc12`, for which the growth inhibition is -11%.

In the case of `CC(=O)NCC(=O)N(c1ccccc1)C1(C(=O)NC2CCCCC2)CCCCC1`, the growth inhibition was 6.72%.

As for `C=CCNc1nc2c(c(=O)n(C)c(=O)n2C)n1CC(=C)C`, the growth inhibition was 2.97%.

With `O=C(C1CC1)N1CCc2cc(Br)cc(S(=O)(=O)NCc3ccccn3)c21`, the growth inhibition was -19%.

Regarding `Cc1cccc(OCCn2c(=O)n(C)c3ccccc32)c1`, the growth inhibition was -5.27%.

For the compound `COc1ccc(CCNc2nc(=O)[nH]nc2C)cc1OC`, the growth inhibition was -16.5%.

For `COCCNC(=O)Cn1cnc2sc(C)c(S(=O)(=O)N3CCC(C)CC3)c2c1=O`, the growth inhibition was -3.64%.

Take `CNC(=O)N(C1=NCC(C)(C)S1)c1ccc(F)c(Cl)c1`: the growth inhibition was -16.6%.

For `CN(C)CCNC(=O)c1ccc(CS(=O)(=O)c2ccc(Br)cc2)o1`, the growth inhibition is 4.8%.

Consider `Cc1cc(NC(=O)c2ccccc2)sc1C`, for which the growth inhibition was 3.02%.

As for `CCOC(=O)N1CCC(NC(=O)c2cc3c(-c4ccc(Cl)cc4)nn(C)c3s2)CC1`, the growth inhibition is -2.64%.

Turning to `O=C(CSc1ncnc2c1oc1ccccc12)NCc1ccc(F)cc1`, the growth inhibition is -4.67%.

Turning to `CCCCSC1=C(C#N)C(c2ccccc2C)CC(=O)N1` (stereo not given), the growth inhibition is 3.23%.

For the compound `CC(=O)NCC(=O)OCC(=O)c1ccc(C)cc1`, the growth inhibition was -5.04%.

In the case of `CC1(C)Cc2c(C#N)c(NC3CCCCC3)nc(-c3ccco3)c2CO1`, the growth inhibition was -17.4%.

As for `CC(C)NC(=O)c1ccc(CS(=O)(=O)c2ccc(Br)cc2)o1`, the growth inhibition was 3.97%.

Regarding `COC(=O)Cn1c(CN2CCN(c3ccc(F)cc3)CC2)nc2c1c(=O)n(C)c(=O)n2C`, the growth inhibition is -4.9%.

As to `CN1CCc2c(sc(NC(=O)c3ccc(S(=O)(=O)N4CCOCC4)cc3)c2C(N)=O)C1`, the growth inhibition is -4.6%.

In the case of `O=C(NCCn1ccc2ccccc21)c1ccc(S(=O)(=O)N2CCCCC2)cc1`, the growth inhibition was -22.4%.

For `Cn1c(CNC(=O)c2ccc(F)cc2)nc2ccccc21`, the growth inhibition is -5.71%.

On to `CC1(C)CC(=O)C=C(NCCN2CCN(C(=O)Nc3ccc(Cl)c(Cl)c3)CC2)C1`, for which the growth inhibition is 8.88%.

With `CCc1ccc(S(=O)(=O)NCc2csc(-c3cccnc3)n2)s1`, the growth inhibition was 1.16%.

Consider `CC(=O)c1cccc(NC(=O)N2CCCC2C(=O)NCc2ccccc2)c1` (stereo not given), for which the growth inhibition is -11.5%.

The next test can be described thus: doxorubicin toxicity protection in MRP-1 cells – H69AR cells, CellTiter-Glo, duplicate, MRP-1 activator project, pilot screen (AID 807;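 active means viability increase at or above a cutoff of the median across tested compounds plus 3 SD, cut at about 8.5% in these data, passing the limit was not always enough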;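 further: compound pretreatment 18-22 h then 72 h combined with doxorubicin; 0% = doxorubicin alone and 100% = vehicle without doxorubicin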). Particulars: H69AR viability with doxorubicin, CellTiter-Glo luminescence; at 10 µM; stronger effect = higher value.
On to `C=CCOC(=O)C1=C(C)NC(=O)NC1/C=C/c1ccccc1` (stereo not given), for which the viability increase is -0.12%.

Take `Cc1nnc(NC(=O)CSc2nnc(Cc3cccn3C)n2-c2ccccc2)s1`: the viability increase is 0.97%.

Consider `COc1ccc(-n2nnc3c(=O)n(CC(=O)OCc4ccccc4)cnc32)cc1`, for which the viability increase was -1.76%.

For the compound `Cc1ccc(C(C(=O)NC2CCCC2)N2CCCCC2)cc1` (stereo not given), the viability increase was -1.32%.

As to `COc1ccc(OC)c2sc(NC(=O)c3ccc(Br)s3)nc12`, the viability increase is -3.64%.

Take `COc1ccc(NC(=O)N(Cc2cccnc2)Cc2ccccc2Cl)c(OC)c1`: the viability increase is -3.53%.

Turning to `O=C(O)c1cc(Cl)c(Cl)cc1C(=O)N1CCOCC1`, the viability increase is -0.17%.

On to `Cc1nnc(NC(=O)CSc2nnc(CNC(=O)c3ccccc3)n2-c2ccccc2)s1`, for which the viability increase is 0%.

Consider `c1cncc(-c2nc3ccccn3c2Nc2ccc3c(c2)OCCO3)c1`, for which the viability increase is -2.32%.

`O=c1[nH]cnc2c1sc(=S)n2-c1ccccc1`: the viability increase was -0.17%.

On to `O=C1c2ccccc2C(=O)C1c1ccncc1`, for which the viability increase was -1.88%.

As to `COc1ccccc1-n1c(CNC(=O)c2ccco2)nnc1SCC(=O)Nc1nccs1`, the viability increase was -5.08%.

On to `O=C(NCc1ccccc1)c1ccc(/C=N/O)nc1`, for which the viability increase is -0.06%.

On to `C=CCOC(=O)COc1ccc2c(C)c(C)c(=O)oc2c1`, for which the viability increase was 0.26%.

Consider `CC1CCN(C(=O)c2cc(-c3ccccc3O)on2)CC1`, for which the viability increase was -0.44%.

`CCCCn1c(=O)cc(N2CCOCC2)[nH]c1=O`: the viability increase was 0.83%.

For the compound `COC(=O)c1ccccc1NS(=O)(=O)c1cn(C)c(=O)n(C)c1=O`, the viability increase is -1.59%.

As to `CCOC(=O)c1c(C)n(C)c2ccc(OCC(N)=O)cc12`, the viability increase was -4.45%.

For `CC(=O)NCC(=O)N(c1ccccc1)C1(C(=O)NC2CCCCC2)CCCCC1`, the viability increase is -2.01%.

On to `C=CCNc1nc2c(c(=O)n(C)c(=O)n2C)n1CC(=C)C`, for which the viability increase was -0.38%.

On to `O=C(C1CC1)N1CCc2cc(Br)cc(S(=O)(=O)NCc3ccccn3)c21`, for which the viability increase is -1.89%.

As to `Cc1cccc(OCCn2c(=O)n(C)c3ccccc32)c1`, the viability increase is -2.39%.

Regarding `COc1ccc(CCNc2nc(=O)[nH]nc2C)cc1OC`, the viability increase was -1.65%.

`COCCNC(=O)Cn1cnc2sc(C)c(S(=O)(=O)N3CCC(C)CC3)c2c1=O`: the viability increase was 0.05%.

With `CNC(=O)N(C1=NCC(C)(C)S1)c1ccc(F)c(Cl)c1`, the viability increase is -6.94%.

Take `CN(C)CCNC(=O)c1ccc(CS(=O)(=O)c2ccc(Br)cc2)o1`: the viability increase was -0.05%.

As to `Cc1cc(NC(=O)c2ccccc2)sc1C`, the viability increase was -3.69%.

As for `CCOC(=O)N1CCC(NC(=O)c2cc3c(-c4ccc(Cl)cc4)nn(C)c3s2)CC1`, the viability increase is -5.61%.

Turning to `O=C(CSc1ncnc2c1oc1ccccc12)NCc1ccc(F)cc1`, the viability increase is -3.33%.

For `CCCCSC1=C(C#N)C(c2ccccc2C)CC(=O)N1` (stereo not given), the viability increase is -2.96%.

Consider `CC(=O)NCC(=O)OCC(=O)c1ccc(C)cc1`, for which the viability increase is -0.54%.

Regarding `CC1(C)Cc2c(C#N)c(NC3CCCCC3)nc(-c3ccco3)c2CO1`, the viability increase is -6.33%.

In the case of `CC(C)NC(=O)c1ccc(CS(=O)(=O)c2ccc(Br)cc2)o1`, the viability increase is -1.73%.

For the compound `COC(=O)Cn1c(CN2CCN(c3ccc(F)cc3)CC2)nc2c1c(=O)n(C)c(=O)n2C`, the viability increase is -0.86%.

For the compound `CN1CCc2c(sc(NC(=O)c3ccc(S(=O)(=O)N4CCOCC4)cc3)c2C(N)=O)C1`, the viability increase was -0.65%.

On to `O=C(NCCn1ccc2ccccc21)c1ccc(S(=O)(=O)N2CCCCC2)cc1`, for which the viability increase is -5.02%.

As to `Cn1c(CNC(=O)c2ccc(F)cc2)nc2ccccc21`, the viability increase was -2.48%.

As for `CC1(C)CC(=O)C=C(NCCN2CCN(C(=O)Nc3ccc(Cl)c(Cl)c3)CC2)C1`, the viability increase is -3.81%.

Take `CCc1ccc(S(=O)(=O)NCc2csc(-c3cccnc3)n2)s1`: the viability increase is -0.39%.

`CC(=O)c1cccc(NC(=O)N2CCCC2C(=O)NCc2ccccc2)c1` (stereo not given): the viability increase was -1.13%.
